Data on two compounds can be found in ChEMBL document CHEMBL4330096, “Discovery of potent and selective 5-azaindazole inhibitors of leucine-rich repeat kinase 2 (LRRK2) - Part 1” (Bioorg Med Chem Lett, 2019).

For test [1], the target named is Aurora kinase B (Homo sapiens) (UniProt Q96GD4). As to the kind of experiment: Inhibition of Aurora B (unknown origin) at 1 uM relative to control. The method in brief:
(§1)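 Single-point screen of each compound against a panel of 59 protein kinases, at 1 or 10 μM. The panel data are also summarised as a rescaled geometric mean selectivity score.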

The target in test [2] is T1, Serine/threonine-protein kinase BRSK2 (Homo sapiens) (UniProt Q8IWQ3).
T1 sequence (whole entry): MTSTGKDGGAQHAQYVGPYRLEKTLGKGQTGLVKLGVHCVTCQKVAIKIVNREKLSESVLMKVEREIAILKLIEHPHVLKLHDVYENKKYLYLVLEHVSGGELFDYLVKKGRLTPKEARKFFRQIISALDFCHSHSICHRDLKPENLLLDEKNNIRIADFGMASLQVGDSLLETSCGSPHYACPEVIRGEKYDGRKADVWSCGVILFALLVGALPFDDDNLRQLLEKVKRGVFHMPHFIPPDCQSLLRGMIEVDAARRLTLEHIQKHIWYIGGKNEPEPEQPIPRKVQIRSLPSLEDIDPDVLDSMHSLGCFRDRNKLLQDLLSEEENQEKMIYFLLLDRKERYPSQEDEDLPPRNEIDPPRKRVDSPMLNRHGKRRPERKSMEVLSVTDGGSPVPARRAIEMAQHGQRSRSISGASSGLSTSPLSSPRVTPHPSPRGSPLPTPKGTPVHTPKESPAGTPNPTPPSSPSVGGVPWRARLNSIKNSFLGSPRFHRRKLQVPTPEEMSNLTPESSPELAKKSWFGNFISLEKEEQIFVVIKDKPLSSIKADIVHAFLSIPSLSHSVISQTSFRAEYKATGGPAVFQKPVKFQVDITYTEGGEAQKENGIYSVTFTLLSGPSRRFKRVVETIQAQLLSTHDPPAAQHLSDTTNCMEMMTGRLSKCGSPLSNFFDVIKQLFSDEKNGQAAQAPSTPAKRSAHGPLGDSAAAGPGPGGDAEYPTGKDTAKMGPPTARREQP
The test can be described thus: Inhibition of BRSK2 (unknown origin) at 1 uM relative to control. Summed up:
as §1

The target of test [3] is Calcium/calmodulin-dependent protein kinase kinase 2 (Homo sapiens) (UniProt Q96RR4). The test can be described thus: Inhibition of CAMKKb (unknown origin) at 1 uM relative to control. Summed up: as §1
Calcium/calmodulin-dependent protein kinase kinase 2 (Homo sapiens), sequence (Q96RR4 2-588 limits assumed): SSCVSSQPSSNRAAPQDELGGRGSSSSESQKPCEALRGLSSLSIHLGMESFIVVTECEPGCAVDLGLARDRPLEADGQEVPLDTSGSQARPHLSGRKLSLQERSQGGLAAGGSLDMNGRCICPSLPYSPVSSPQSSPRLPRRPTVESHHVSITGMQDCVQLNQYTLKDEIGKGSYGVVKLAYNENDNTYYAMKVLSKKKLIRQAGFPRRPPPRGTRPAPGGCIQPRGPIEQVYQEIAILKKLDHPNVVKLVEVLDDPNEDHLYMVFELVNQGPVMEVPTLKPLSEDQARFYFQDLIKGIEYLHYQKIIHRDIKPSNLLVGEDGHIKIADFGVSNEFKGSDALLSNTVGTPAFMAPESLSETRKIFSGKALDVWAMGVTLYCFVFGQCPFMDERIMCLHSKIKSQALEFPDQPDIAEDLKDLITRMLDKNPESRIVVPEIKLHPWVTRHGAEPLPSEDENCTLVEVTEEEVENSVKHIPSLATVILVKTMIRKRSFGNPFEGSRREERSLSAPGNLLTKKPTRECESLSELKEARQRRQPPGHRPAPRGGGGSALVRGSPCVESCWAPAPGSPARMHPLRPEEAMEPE
The target of test [4] is CDK2/Cyclin A2 (Homo sapiens) (UniProt P24941+P20248). The test can be described thus: Inhibition of CDK2/cyclinA (unknown origin) at 1 uM relative to control. The test is classed as protein-complex assay. The method in brief:
as §1

Test [5] has as its target Casein kinase 2 (Homo sapiens) (UniProt P67870+P68400+P19784+Q8NEV1). The test can be described thus: Inhibition of CK2 (unknown origin) at 1 uM relative to control. The test is classed as protein assay. The method in brief:
as §1

Test [6] concerns the target Tyrosine-protein kinase CSK (Homo sapiens) (UniProt P41240). The test can be described thus: Inhibition of CSK (unknown origin) at 1 uM relative to control. Summed up: as §1
Test [7] concerns the target Mitogen-activated protein kinase 3 (Homo sapiens) (UniProt P27361). As to the kind of experiment: Inhibition of ERK1 (unknown origin) at 1 uM relative to control. The method in brief: as §1
The target in test [8] is Fibroblast growth factor receptor 1 (Homo sapiens) (UniProt P11362). The test can be described thus: Inhibition of FGFR1 (unknown origin) at 1 uM relative to control. The method in brief: as §1
Test [9] has as its target Homeodomain-interacting protein kinase 2 (Homo sapiens) (UniProt Q9H2X6). As to the kind of experiment: Inhibition of HIPK2 (unknown origin) at 1 uM relative to control. Summed up: as §1
The target in test [10] is T2, Inhibitor of nuclear factor kappa-B kinase subunit beta (Homo sapiens) (UniProt O14920).
T2 sequence (whole entry): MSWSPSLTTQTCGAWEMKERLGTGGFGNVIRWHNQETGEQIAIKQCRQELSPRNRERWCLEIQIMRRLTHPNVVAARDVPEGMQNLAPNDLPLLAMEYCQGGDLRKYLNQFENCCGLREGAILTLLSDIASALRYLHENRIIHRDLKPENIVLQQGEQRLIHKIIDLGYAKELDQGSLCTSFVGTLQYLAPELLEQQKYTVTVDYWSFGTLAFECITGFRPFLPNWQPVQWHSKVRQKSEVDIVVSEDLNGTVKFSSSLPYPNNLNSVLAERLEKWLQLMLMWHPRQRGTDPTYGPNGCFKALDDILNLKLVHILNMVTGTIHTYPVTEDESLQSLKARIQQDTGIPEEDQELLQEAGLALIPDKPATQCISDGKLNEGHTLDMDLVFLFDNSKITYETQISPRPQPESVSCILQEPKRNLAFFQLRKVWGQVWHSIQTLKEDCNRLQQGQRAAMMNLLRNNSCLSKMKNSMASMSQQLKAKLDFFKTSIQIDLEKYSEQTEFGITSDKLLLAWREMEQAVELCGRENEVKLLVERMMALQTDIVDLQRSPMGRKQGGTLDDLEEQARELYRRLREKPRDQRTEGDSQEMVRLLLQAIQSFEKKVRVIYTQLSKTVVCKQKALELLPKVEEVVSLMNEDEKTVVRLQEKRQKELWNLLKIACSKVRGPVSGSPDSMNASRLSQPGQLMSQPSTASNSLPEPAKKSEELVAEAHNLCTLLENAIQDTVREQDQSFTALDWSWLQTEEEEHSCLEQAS
The test can be described thus: Inhibition of IKKb (unknown origin) at 1 uM relative to control. The method in brief: as §1

The target of test [11] is Mitogen-activated protein kinase 8 (Homo sapiens) (UniProt P45983). The test can be described thus: Inhibition of JNK1 (unknown origin) at 1 uM relative to control. The method in brief:
as §1

For test [12], the target named is Mitogen-activated protein kinase 9 (Homo sapiens) (UniProt P45984). The test can be described thus: Inhibition of JNK2 (unknown origin) at 1 uM relative to control. The method in brief: as §1
Test [13] addresses Dual specificity mitogen-activated protein kinase kinase 1 (Homo sapiens) (UniProt Q02750). The test can be described thus: Inhibition of MKK1 (unknown origin) at 1 uM relative to control. Summed up: (§2)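 Single-concentration screen of each compound against a 59-protein-kinase panel, run at 10 µM or 1 µM. Activity relative to control is shown as a heat map across the panel.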

Test [14] concerns the target Serine/threonine-protein kinase 26 (Homo sapiens) (UniProt Q9P289). As to the kind of experiment: Inhibition of MST4 (unknown origin) at 1 uM relative to control. Summed up:
as §2

For test [15], the target named is Serine/threonine-protein kinase Nek6 (Homo sapiens) (UniProt Q9HC98). The test can be described thus: Inhibition of NEK6 (unknown origin) at 1 uM relative to control. Summed up: as §2
In test [16] the target is Mitogen-activated protein kinase 14 (Homo sapiens) (UniProt Q16539). As to the kind of experiment: Inhibition of p38a MAPK (unknown origin) at 1 uM relative to control. Summed up: (§3)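 Single-concentration screen across a panel of 59 protein kinases, with each compound tested at one fixed concentration. The read-out is residual kinase activity relative to control. Panel results are also condensed into a rescaled geometric mean (RGM) selectivity score.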
Mitogen-activated protein kinase 14 (Homo sapiens), sequence (Q16539 whole entry): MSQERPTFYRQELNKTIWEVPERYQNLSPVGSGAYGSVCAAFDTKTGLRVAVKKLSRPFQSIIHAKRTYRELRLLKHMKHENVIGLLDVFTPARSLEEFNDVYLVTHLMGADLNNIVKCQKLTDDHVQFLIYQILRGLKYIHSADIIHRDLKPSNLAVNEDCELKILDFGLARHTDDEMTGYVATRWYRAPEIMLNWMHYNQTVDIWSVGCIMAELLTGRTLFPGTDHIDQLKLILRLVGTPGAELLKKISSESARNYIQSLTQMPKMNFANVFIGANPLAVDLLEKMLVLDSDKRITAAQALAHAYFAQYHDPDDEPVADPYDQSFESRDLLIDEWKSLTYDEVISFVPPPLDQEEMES

Test [17] deals with Serine/threonine-protein kinase PLK1 (Homo sapiens) (UniProt P53350). The test can be described thus: Inhibition of PLK1 (unknown origin) at 1 uM relative to control. Summed up:
as §2

Test [18] has as its target Rho-associated protein kinase 2 (Homo sapiens) (UniProt O75116). As to the kind of experiment: Inhibition of ROCK2 (unknown origin) at 1 uM relative to control. Summed up:
as §2

The target in test [19] is Tyrosine-protein kinase Yes (Homo sapiens) (UniProt P07947). The test can be described thus: Inhibition of YES1 (unknown origin) at 1 uM relative to control. The method in brief: as §3
Tyrosine-protein kinase Yes (Homo sapiens), sequence (P07947 2-543 limits assumed): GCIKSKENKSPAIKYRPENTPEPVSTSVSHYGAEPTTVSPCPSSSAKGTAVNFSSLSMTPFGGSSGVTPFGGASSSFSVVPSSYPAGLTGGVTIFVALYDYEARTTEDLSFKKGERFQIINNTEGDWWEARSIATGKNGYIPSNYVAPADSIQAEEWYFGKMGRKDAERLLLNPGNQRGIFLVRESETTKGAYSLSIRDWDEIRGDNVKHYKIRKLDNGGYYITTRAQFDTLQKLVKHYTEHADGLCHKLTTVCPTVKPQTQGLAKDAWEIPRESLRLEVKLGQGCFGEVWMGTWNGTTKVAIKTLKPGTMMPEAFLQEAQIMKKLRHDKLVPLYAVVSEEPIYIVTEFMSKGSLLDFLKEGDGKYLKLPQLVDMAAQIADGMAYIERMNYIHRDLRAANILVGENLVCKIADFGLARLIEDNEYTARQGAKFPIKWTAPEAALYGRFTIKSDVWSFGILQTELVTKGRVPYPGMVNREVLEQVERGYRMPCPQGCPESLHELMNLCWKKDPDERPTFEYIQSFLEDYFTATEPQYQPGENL

As usually defined, the inhibition is the relative decrease from the control value, in per cent.

Mitogen-activated protein kinase 8 (Homo sapiens), sequence (P45983 whole entry): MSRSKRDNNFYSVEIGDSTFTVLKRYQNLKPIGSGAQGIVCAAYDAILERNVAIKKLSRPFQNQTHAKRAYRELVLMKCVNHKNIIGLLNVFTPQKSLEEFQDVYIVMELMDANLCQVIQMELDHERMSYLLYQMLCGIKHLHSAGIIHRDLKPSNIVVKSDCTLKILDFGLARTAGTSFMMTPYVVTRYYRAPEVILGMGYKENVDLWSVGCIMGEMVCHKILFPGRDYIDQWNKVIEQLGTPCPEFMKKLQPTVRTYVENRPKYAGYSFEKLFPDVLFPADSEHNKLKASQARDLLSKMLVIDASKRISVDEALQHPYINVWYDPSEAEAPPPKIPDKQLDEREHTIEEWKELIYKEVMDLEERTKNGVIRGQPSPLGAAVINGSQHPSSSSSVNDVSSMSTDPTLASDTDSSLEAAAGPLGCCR
Serine/threonine-protein kinase 26 (Homo sapiens), sequence (Q9P289 2-416 limits assumed): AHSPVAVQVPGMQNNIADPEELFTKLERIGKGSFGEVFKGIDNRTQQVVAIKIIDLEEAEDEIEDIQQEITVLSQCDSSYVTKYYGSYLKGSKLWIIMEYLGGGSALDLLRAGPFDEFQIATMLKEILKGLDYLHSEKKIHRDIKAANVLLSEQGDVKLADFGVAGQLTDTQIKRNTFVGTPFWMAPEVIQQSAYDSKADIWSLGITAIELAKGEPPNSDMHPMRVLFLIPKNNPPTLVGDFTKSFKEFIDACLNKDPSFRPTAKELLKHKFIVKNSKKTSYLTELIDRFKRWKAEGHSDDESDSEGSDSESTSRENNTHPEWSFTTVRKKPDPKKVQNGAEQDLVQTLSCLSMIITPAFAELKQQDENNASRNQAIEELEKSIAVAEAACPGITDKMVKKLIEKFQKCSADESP
Serine/threonine-protein kinase PLK1 (Homo sapiens), sequence (P53350 whole entry): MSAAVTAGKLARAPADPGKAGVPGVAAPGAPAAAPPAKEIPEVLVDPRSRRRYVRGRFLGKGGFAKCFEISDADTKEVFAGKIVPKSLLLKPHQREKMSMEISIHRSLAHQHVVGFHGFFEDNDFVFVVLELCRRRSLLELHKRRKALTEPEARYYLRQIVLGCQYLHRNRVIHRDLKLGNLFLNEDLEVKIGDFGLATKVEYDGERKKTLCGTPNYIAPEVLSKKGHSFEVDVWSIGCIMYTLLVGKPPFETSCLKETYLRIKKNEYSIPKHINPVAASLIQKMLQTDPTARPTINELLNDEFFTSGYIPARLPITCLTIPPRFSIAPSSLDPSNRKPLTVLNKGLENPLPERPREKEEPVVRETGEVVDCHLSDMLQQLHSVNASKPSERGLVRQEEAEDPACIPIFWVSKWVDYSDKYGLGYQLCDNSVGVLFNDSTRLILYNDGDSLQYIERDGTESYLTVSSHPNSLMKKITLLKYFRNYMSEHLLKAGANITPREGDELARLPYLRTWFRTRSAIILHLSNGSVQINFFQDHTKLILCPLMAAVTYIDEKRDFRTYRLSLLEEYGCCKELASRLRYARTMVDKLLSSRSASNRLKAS
Homeodomain-interacting protein kinase 2 (Homo sapiens), sequence (Q9H2X6 whole entry, looked up): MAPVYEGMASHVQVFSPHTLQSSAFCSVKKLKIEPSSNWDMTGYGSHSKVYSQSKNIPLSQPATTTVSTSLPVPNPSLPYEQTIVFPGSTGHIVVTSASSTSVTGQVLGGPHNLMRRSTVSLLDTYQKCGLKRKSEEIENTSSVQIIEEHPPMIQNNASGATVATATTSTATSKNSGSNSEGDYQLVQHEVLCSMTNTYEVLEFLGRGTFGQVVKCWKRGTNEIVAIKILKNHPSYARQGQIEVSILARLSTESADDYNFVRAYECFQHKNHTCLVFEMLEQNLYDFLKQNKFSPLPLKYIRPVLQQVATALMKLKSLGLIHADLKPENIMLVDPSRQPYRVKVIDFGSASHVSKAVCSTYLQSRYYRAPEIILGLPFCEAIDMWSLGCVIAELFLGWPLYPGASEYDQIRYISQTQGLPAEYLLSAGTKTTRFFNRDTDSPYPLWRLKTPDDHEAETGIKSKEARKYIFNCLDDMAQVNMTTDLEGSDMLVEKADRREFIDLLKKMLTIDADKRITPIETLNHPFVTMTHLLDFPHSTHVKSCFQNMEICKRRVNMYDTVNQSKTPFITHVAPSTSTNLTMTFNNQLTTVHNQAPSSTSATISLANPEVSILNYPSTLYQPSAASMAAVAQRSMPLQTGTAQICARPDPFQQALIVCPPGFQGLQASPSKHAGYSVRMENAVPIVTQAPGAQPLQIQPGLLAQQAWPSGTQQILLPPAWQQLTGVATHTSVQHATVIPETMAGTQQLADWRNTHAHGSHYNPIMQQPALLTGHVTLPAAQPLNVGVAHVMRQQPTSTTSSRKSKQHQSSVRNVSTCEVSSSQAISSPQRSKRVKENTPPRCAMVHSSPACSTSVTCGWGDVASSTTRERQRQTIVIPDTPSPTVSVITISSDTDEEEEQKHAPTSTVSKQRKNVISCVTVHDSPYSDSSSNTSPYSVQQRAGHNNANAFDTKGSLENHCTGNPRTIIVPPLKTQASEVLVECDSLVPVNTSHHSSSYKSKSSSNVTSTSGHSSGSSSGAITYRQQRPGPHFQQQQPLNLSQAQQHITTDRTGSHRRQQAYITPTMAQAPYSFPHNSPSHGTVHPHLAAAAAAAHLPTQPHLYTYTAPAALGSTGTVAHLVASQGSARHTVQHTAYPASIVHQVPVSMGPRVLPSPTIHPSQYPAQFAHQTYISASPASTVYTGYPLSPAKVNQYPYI
Mitogen-activated protein kinase 3 (Homo sapiens), sequence (P27361 whole entry): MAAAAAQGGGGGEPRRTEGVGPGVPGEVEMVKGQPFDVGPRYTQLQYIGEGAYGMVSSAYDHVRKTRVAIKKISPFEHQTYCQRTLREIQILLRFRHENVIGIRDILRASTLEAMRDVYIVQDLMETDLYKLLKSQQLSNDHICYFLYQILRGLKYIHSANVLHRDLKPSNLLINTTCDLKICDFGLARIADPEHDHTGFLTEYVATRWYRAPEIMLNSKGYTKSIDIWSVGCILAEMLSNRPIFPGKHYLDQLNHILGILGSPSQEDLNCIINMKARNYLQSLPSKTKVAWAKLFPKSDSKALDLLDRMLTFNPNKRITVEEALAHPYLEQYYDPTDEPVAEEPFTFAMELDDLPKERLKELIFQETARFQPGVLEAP
Aurora kinase B (Homo sapiens), sequence (Q96GD4 whole entry): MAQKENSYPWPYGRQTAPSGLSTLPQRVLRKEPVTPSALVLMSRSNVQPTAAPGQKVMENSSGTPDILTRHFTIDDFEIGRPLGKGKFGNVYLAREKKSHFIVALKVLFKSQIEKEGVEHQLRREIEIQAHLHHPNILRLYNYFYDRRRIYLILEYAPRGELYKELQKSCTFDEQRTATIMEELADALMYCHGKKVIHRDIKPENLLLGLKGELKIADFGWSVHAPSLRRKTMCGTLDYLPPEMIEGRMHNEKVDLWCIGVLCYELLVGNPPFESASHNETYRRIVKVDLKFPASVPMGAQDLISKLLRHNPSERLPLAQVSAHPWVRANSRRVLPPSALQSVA

For the compound `CC(C)n1cc(-c2n[nH]c3ccnc(OC4CCOCC4)c23)cn1`, the inhibition worked out at 38% in test [1]; 19% in test [2]; 1% in test [3]; 66% in test [4]; 20% in [5]; 0% in test [6]. For the same compound, the inhibition came out at 28% in test [7]; 56% in [8]; 9% in test [9]; 3% in test [10]; 27% in test [11]; 29% in [12]. In addition, the inhibition was determined as 57% in test [13]; 47% in [14]; 0% in test [15]; 0% in test [16]; 0% in test [17]; 28% in test [18]. The compound also showed an inhibition in test [19] of 0%.
`c1cc(-c2n[nH]c3ccnc(OC4CCOCC4)c23)cc(N2CCOCC2)n1`: the inhibition was determined as 0% in test [1]; 0% in test [2]; 0% in test [3]; 23% in [4]; 3% in test [5]; 0% in test [6]. The inhibition in test [7] is 37%; in test [8] it was 4%; in test [9], 6%; in test [10], 0%; in test [11], 47%; in [12], 43%. Moreover, the inhibition in test [13] came to 7%; in test [14], 3%; in test [15], 0%; in [16], 0%; in [17], 0%; in test [18] it was 0%. The same compound displayed an inhibition in test [19] of 9%.
